Data set [1] is described as follows: melting temperature; fluorescence melt of hairpins on a sequencing array, two-state fit, raised by 9.35 °C to match UV melts. The note with it: sodium 0.088 M. In short, it runs like this: (§1)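 Melting temperature and folding enthalpy were obtained by bootstrapped two-state fitting. Fits used Cy3 fluorescence of library hairpins with annealed Cy3 and quencher oligos on a sequenced MiSeq flow cell, imaged in 50 mM Na-HEPES pH 8.0, 25 mM NaCl in 2.5 °C steps up to 60 °C and normalised to pre-quench Cy3 and control constructs. Four replicates were combined by inverse-variance weighting, and fitted temperatures were raised by 9.35 °C to match UV melts.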

A short description of data set [2]: folding enthalpy; higher = less favourable; fluorescence melt of hairpins on a sequencing array, two-state fit. The note with it: sodium 0.088 M. The method, boiled down: as §1

GGACCAGGAAACTGGCCC ((.((((....)))).)): the Tm in data set [1] amounted to 52.3 °C. The folding enthalpy in data set [2] is -35.4 kcal/mol.
On the same counts, the results for GGACCAGGAAACTGGTCC (((((((....))))))) are 68.1 °C and -32.4 kcal/mol.
As to GGACCCCGAAAGGGCTCC (((.(((....))).))), the Tm in data set [1] amounted to 48.6 °C. Besides, the folding enthalpy in data set [2] was -16.3 kcal/mol.
In the same order, the values of GGACCCGAAAGGGCTCC ((((((....))).))) are 58.6 °C and -23.1 kcal/mol.
For the sequence GGACCCGAAAGGGGGTCC ((((((....)))..))), in data set [1], the Tm was determined as 63.8 °C. The folding enthalpy in data set [2] is -27.1 kcal/mol.
As to GGACCCGAAAGGGTGTCC ((((((....)))..))), in data set [1], the Tm stood at 47.1 °C. For the same sequence, the folding enthalpy in data set [2] was -14 kcal/mol.
Take GGACCCGAAAGGGTTTCC ((((((....)))..))): the Tm in data set [1] is 37.1 °C. For the same sequence, in data set [2], the folding enthalpy was -8.05 kcal/mol.
In the same order, the values of GGACCCGGAAACGAGCCC ((.(.((....)).).)) are 30.2 °C and -16 kcal/mol.
Take GGACCCGGAAACGAGTCC ((((.((....)).)))): in data set [1], the Tm stood at 49.3 °C. Besides, the folding enthalpy in data set [2] is -32.4 kcal/mol.
In the same order, the values of GGACCGCGAAAGCGCTCC (((.(((....))).))) are 46.8 °C and -16.2 kcal/mol.
As for GGACCGCGAAAGCGTCC (((.(((....)))))), in data set [1], the Tm came out at 59.6 °C. Moreover, the folding enthalpy in data set [2] was -17.1 kcal/mol.
In the same order, the values of GGACCGGGAAACCGGCCC ((.((((....)))).)) are 57.9 °C and -19.9 kcal/mol.
On the same counts, the results for GGACCTCGAAAGAGTCC (((.(((....)))))) are 49.8 °C and -32.7 kcal/mol.
With GGACCTGGAAACAGGCCC ((.((((....)))).)), the Tm in data set [1] amounted to 52.7 °C. Also, the folding enthalpy in data set [2] was -25.8 kcal/mol.
In the case of GGACCTGGAAACAGGTCC (((((((....))))))), in data set [1], the Tm stood at 68.7 °C. The folding enthalpy in data set [2] is -28.2 kcal/mol.
On the same counts, the results for GGACCTGGAAACAGGTTC (.(((((....))))).) are 52.7 °C and -27.5 kcal/mol.
On to GGACCTGGAAACGGGTTC (.(((.(....).))).), for which the Tm in data set [1] stood at 38.6 °C. In data set [2], the folding enthalpy is -26.6 kcal/mol.
On the same counts, the results for GGACGAGGAAACTCGTCC (((((((....))))))) are 68.8 °C and -44.4 kcal/mol.
As to GGACGAGGAAACTCGTTC (.(((((....))))).), the Tm in data set [1] is 51.6 °C. In data set [2], the folding enthalpy is -32.5 kcal/mol.
With GGACGAGGAAACTTGTCC ((((.((....)).)))), in data set [1], the Tm came out at 50.7 °C. In addition, in data set [2], the folding enthalpy was -43.5 kcal/mol.
On the same counts, the results for GGACGCCGAAAGGCCTCC (((.(((....))).))) are 44.5 °C and -19.1 kcal/mol.
On to GGACGCGAAAGCGGTCC ((((((....))).))), for which the Tm in data set [1] was 68.8 °C. For the same sequence, the folding enthalpy in data set [2] was -21.2 kcal/mol.
On the same counts, the results for GGACGCGGAAACACGTCC (((((.(....).))))) are 54.8 °C and -38.9 kcal/mol.
On the same counts, the results for GGACGGCGAAAGCCATCC (((.(((....))).))) are 50 °C and -23.7 kcal/mol.
On the same counts, the results for GGACGGCGAAAGCCCTCC (((.(((....))).))) are 41.4 °C and -20.5 kcal/mol.
With GGACGGGCGAAAGCCTCC (((..(((....)))))), in data set [1], the Tm was 33.7 °C. Besides, in data set [2], the folding enthalpy is -10.5 kcal/mol.
On the same counts, the results for GGACGGGGAAACCCGCCC ((.((((....)))).)) are 58.7 °C and -34.1 kcal/mol.
In the same order, the values of GGACGGGGAAACTCGTCC (((((.(....).))))) are 58 °C and -41 kcal/mol.
For GGACGTCCGAAAGGATCC (((..(((....)))))), the Tm in data set [1] worked out at 25.8 °C. In addition, the folding enthalpy in data set [2] is -14.9 kcal/mol.
On the same counts, the results for GGACGTGGAAACACATCC (((.(((....))).))) are 41.1 °C and -25.9 kcal/mol.
On the same counts, the results for GGACGTGGAAACATGTCC ((((.((....)).)))) are 53.7 °C and -38.5 kcal/mol.
On the same counts, the results for GGACTAGAAATAGTCC ((((((....)))))) are 52.9 °C and -33 kcal/mol.
Regarding GGACTCCGAAAGGACTCC (((.(((....))).))), the Tm in data set [1] was 39.2 °C. Also, the folding enthalpy in data set [2] was -21.1 kcal/mol.
GGACTCGAAAGAGGTCC ((((((....))).))): the Tm in data set [1] is 52.4 °C. In data set [2], the folding enthalpy was -35.2 kcal/mol.
On the same counts, the results for GGACTCGAAAGAGTTCC ((((((....))).))) are 50.3 °C and -21.2 kcal/mol.
In the same order, the values of GGACTGCGAAAGCAATCC (((.(((....))).))) are 47.8 °C and -12.7 kcal/mol.
In the same order, the values of GGACTTGGAAACAAGTTC (.(((((....))))).) are 47.5 °C and -29.8 kcal/mol.
Regarding GGAGACGAAAGTCAGTCC ((((((....)))..))), the Tm in data set [1] was 31.6 °C. In addition, the folding enthalpy in data set [2] was -13.6 kcal/mol.
On the same counts, the results for GGAGACGAAAGTCCTCC ((((((....))).))) are 48.7 °C and -25 kcal/mol.
In the case of GGAGACGAAAGTCGTCC ((((((....))).))), in data set [1], the Tm worked out at 49.5 °C. The folding enthalpy in data set [2] is -14.3 kcal/mol.
On the same counts, the results for GGAGACGAAAGTCTATCC ((((((....)))..))) are 32.8 °C and -12.5 kcal/mol.
With GGAGACGAAAGTCTCTCC ((((((....)))..))), the Tm in data set [1] came to 54.5 °C. Further, the folding enthalpy in data set [2] is -9.83 kcal/mol.
In the same order, the values of GGAGACGAAAGTCTTTCC ((((((....)))..))) are 32.6 °C and -10.9 kcal/mol.
GGAGACGGAAACATCTCC (((((.(....).))))): the Tm in data set [1] turned out to be 39.5 °C. Further, the folding enthalpy in data set [2] was -31.8 kcal/mol.
For GGAGACGGAAACGTCCCC ((.((((....)))).)), the Tm in data set [1] was determined as 49.2 °C. Besides, the folding enthalpy in data set [2] is -20.1 kcal/mol.
GGAGACGGAAACGTTTCC (((.(((....))).))): in data set [1], the Tm stood at 49.5 °C. For the same sequence, in data set [2], the folding enthalpy is -30.3 kcal/mol.
In the same order, the values of GGAGAGGGAAACCTCCCC ((.((((....)))).)) are 39.9 °C and -16.2 kcal/mol.
In the same order, the values of GGAGAGGGAAACCTCTCC (((((((....))))))) are 63.3 °C and -46.6 kcal/mol.
On the same counts, the results for GGAGATGGAAACATCTTC (.(((((....))))).) are 44.6 °C and -26.2 kcal/mol.
Consider GGAGCACGAAAGTGTTCC (((.(((....))).))), for which the Tm in data set [1] amounted to 58.8 °C. Besides, the folding enthalpy in data set [2] was -39.8 kcal/mol.
On the same counts, the results for GGAGCCCCGAAAGGGTCC (((..(((....)))))) are 47.4 °C and -20.4 kcal/mol.
In the same order, the values of GGAGCCGGAAACGGCCCC ((.((((....)))).)) are 58.5 °C and -15.5 kcal/mol.
In the same order, the values of GGAGCGGGAAACCACTCC ((((.((....)).)))) are 49.2 °C and -34.7 kcal/mol.
Consider GGAGCTACGAAAGTATCC (((..(((....)))))), for which the Tm in data set [1] was determined as 19.7 °C. For the same sequence, in data set [2], the folding enthalpy was -5.61 kcal/mol.
On the same counts, the results for GGAGCTCCGAAAGGATCC (((..(((....)))))) are 30.5 °C and -10.9 kcal/mol.
On the same counts, the results for GGAGCTGGAAACAGCTTC (.(((((....))))).) are 53.1 °C and -26.4 kcal/mol.
On the same counts, the results for GGAGGAACGAAAGTTTCC (((..(((....)))))) are 30.4 °C and -16.2 kcal/mol.
With GGAGGACGAAAGTCGTCC (((.(((....))).))), the Tm in data set [1] is 59.4 °C. In addition, in data set [2], the folding enthalpy is -28.9 kcal/mol.
Consider GGAGGAGGAAACCCCTCC (((((.(....).))))), for which, in data set [1], the Tm is 48.1 °C. For the same sequence, the folding enthalpy in data set [2] is -26.7 kcal/mol.
On the same counts, the results for GGAGGAGGAAACTCCTCC (((((((....))))))) are 65.9 °C and -40.3 kcal/mol.
On the same counts, the results for GGAGGAGGAAACTCTTCC (((.(((....))).))) are 42.2 °C and -29.1 kcal/mol.
In the same order, the values of GGAGGATCGAAAGATTCC (((..(((....)))))) are 28.4 °C and -19.1 kcal/mol.
With GGAGGCCGAAAGGCTCC (((.(((....)))))), the Tm in data set [1] was 57.2 °C. Also, in data set [2], the folding enthalpy was -21.1 kcal/mol.
On the same counts, the results for GGAGGCGAAAGCCACTCC ((((((....)))..))) are 42.6 °C and -12.1 kcal/mol.
In the same order, the values of GGAGGCGAAAGCCATTCC ((((((....)))..))) are 34.7 °C and -7.5 kcal/mol.
In the same order, the values of GGAGGCGAAAGCCCCTCC ((((((....)))..))) are 59.1 °C and -12.6 kcal/mol.
In the case of GGAGGCGAAAGCCGTTCC ((((((....)))..))), the Tm in data set [1] came to 41.6 °C. Also, in data set [2], the folding enthalpy is -8.29 kcal/mol.
In the same order, the values of GGAGGCGAAAGCCTATCC ((((((....)))..))) are 40.8 °C and -9.28 kcal/mol.
In the same order, the values of GGAGGCTCGAAAGAGTCC (((..(((....)))))) are 35.8 °C and -14.4 kcal/mol.
On the same counts, the results for GGAGGGGGAAACCCCCCC ((.((((....)))).)) are 50.9 °C and -14.9 kcal/mol.
Consider GGAGGGGGAAACCTCTCC ((((.((....)).)))), for which the Tm in data set [1] stood at 51.3 °C. Moreover, the folding enthalpy in data set [2] is -35.8 kcal/mol.
On to GGAGGTCCGAAAGGATCC (((..(((....)))))), for which, in data set [1], the Tm was determined as 38.3 °C. Further, in data set [2], the folding enthalpy is -12 kcal/mol.
Take GGAGGTGCGAAAGCATCC (((..(((....)))))): the Tm in data set [1] was 39.3 °C. The folding enthalpy in data set [2] was -11.6 kcal/mol.

Source of the values: the array DNA melting data of Ke et al. (doi:10.1101/2024.01.08.574731).
